Assay results of several laboratories.
Each line is one published result; the experiments were not run side by side.
MAOB: Amine oxidase [flavin-containing] B (MAOB, Homo sapiens, UniProt P27338)
HCK: Tyrosine-protein kinase HCK (HCK, Homo sapiens, UniProt P08631)

SMILES	target	test	conditions	quantity	value
C#Cc1cc(-c2cc(Nc3nc(N[C@@H](C)c4ccc(F)cn4)ncc3Cl)n[nH]2)ccc1C=O	Serine/threonine-protein kinase N1 (PKN1, Homo sapiens, UniProt Q16512)	enzyme activity, inhibitor	0.2 µM	inhibition	38.5%
O=C(Nc1ccc(Cl)c(F)c1)c1ccc2c(c1)C(=O)NC2=O	MAOB	enzyme activity, inhibitor	1 µM	inhibition	87%
Nc1ncnc2c1ncn2[C@@H]1O[C@H](COP(=O)(O)OP(=O)(O)OP(=O)(O)O)[C@@H](O)[C@H]1O	GUK1 (Homo sapiens, UniProt Q16774)	enzyme activity, substrate	–	Km	102 µM
CC(=O)ON=C1C=CC(=C(C#N)c2ccccc2)C=C1	Receptor-interacting serine/threonine-protein kinase 3 (RIPK3, Homo sapiens, UniProt Q9Y572)	enzyme activity, inhibitor, ADP detection	20 µM	activity vs control	110%
C[C@H](NC(=O)C(=O)Nc1ccccc1C(C)(C)C)C(=O)N[C@@H](CC(=O)O)C(=O)COc1c(F)c(F)cc(F)c1F	Caspase-1 (Casp1, Mus musculus, UniProt P29452)	enzyme activity, inhibitor	–	kinact/KI	4.27e+06 M⁻¹ s⁻¹
O=C(Nc1ccc(Cl)c(Br)c1)c1ccc2c(c1)C(=O)NC2=O	MAOB	enzyme activity, inhibitor	1 µM	inhibition	97.5%
CCCCC(=O)Nc1ccc(-c2ccc3ncn(CCC)c(=O)c3c2)cn1	HCK	binding, competition with immobilised ligand	0.5 µM	remaining binding	98%
Cc1cc(F)cc2c(CCC(=O)N[C@@H]3C(=O)NC[C@H]3O)c(-c3ccc(F)cc3)[nH]c12	Histamine H1 receptor (HRH1, Homo sapiens, UniProt P35367)	cell-free assay	10 µM	inhibition	17%
COc1ccc2oc(-c3ccc4nc(N)oc4c3)c/c(=N\c3ccccc3NC(=O)CCN)c2c1	HCK	binding	1 µM	remaining binding	108%
C1=C/COCc2cc(ccc2OCCN2CCCC2)Nc2nccc(n2)-c2cccc(c2)COC/1	HCK	binding	0.1 µM	remaining binding	100%
C#CCN[C@@H]1CCc2ccccc21	MAOB	enzyme activity, inhibitor	1 µM	inhibition	87.2%
C[C@]1(O)CCCN(c2nc(Nc3ccc(S(=O)(=O)N[C@H]4CC[C@H](CN5CCN(c6ccc(C7CCC(=O)NC7=O)cc6F)CC5)CC4)cc3F)ncc2C(F)(F)F)C1 (some centres unmarked)	NUAK family SNF1-like kinase 2 (NUAK2, Homo sapiens, UniProt Q9H093)	binding, competition with immobilised ligand	1 µM	remaining binding	45%
COc1cccc(NC(=O)c2ccc3c(c2)C(=O)NC3=O)c1	MAOB	enzyme activity, inhibitor	1 µM	inhibition	< 5%
NC/C(=C\F)COc1cccc(Cn2c(=S)[nH]c(=O)c3[nH]cnc32)c1	MAOB	enzyme activity, inhibitor	200 pM	inhibition	29.1%
